Measured values as given in ChEMBL document CHEMBL3751756, “Hydroxylated chalcones with dual properties: Xanthine oxidase inhibitors and radical scavengers” (Bioorg Med Chem, 2016).

How the values were obtained:
[1] = Cytoprotective activity against amyloid beta-induced oxidative stress in mouse Neuro2a cells assessed as cell viability at 250 uM after 6 hrs by MTT assay; type: functional; conditions: N2a, read-out: Activity
How it was run: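 Murine Neuro-2A cells in DMEM with 10% FBS and penicillin-streptomycin, 37°C, 5% CO2; trypsinized ≤1 min, seeded 2,000–4,000 cells/mL, 6 h. Then added 10 μL of 250 μM compound (stock), 15 μL of 833 μM Aβ 25–35 (stock), and MTT (5 mg/mL); 6 h, then SDS/DMF extraction buffer 6 h at 37°C in dark; A570 as percent of unstressed control.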

[2] = target: Xanthine dehydrogenase/oxidase (Bos taurus, UniProt P80457); assay: Inhibition of bovine xanthine oxidase assessed as conversion of xanthine to uric acid by spectroscopic analysis
Xanthine dehydrogenase/oxidase, sequence (P80457 whole entry): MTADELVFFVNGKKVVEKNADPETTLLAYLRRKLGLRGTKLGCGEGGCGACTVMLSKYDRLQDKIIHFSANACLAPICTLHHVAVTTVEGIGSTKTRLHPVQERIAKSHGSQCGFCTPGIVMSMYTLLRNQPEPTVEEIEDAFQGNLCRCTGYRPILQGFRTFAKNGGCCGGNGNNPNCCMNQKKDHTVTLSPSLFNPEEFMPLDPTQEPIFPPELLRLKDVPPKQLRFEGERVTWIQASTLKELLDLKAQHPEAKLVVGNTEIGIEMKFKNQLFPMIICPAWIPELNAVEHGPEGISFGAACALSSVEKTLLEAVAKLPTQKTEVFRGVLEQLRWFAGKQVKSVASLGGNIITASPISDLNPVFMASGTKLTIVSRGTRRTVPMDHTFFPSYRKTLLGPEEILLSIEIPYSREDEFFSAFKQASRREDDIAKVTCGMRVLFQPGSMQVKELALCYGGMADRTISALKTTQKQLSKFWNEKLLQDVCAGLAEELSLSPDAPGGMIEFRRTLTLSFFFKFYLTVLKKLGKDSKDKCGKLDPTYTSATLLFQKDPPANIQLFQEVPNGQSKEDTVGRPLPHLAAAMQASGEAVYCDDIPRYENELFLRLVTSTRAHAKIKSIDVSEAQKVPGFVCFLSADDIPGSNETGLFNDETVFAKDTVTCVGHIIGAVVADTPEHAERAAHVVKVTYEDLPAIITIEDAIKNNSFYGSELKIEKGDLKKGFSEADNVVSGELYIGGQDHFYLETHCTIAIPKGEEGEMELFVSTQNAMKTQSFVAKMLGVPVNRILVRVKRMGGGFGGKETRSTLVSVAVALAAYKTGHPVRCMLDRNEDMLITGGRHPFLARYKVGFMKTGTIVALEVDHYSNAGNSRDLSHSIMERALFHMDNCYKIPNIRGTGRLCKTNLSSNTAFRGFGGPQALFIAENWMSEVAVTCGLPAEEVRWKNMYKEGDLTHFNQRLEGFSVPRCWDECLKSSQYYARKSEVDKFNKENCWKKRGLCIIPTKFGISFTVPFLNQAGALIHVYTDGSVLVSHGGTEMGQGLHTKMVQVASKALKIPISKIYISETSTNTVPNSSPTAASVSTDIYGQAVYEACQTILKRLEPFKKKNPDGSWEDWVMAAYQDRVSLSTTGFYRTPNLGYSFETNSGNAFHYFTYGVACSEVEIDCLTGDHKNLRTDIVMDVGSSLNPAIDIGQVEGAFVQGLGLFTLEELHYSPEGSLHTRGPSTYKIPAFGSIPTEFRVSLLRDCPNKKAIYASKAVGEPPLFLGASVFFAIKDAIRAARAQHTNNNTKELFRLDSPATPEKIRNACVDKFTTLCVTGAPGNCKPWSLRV
How it was run: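 XO suspended in 20 mM phosphate pH 7.5, added to xanthine (final 46 μM; final enzyme 39 μg/mL); uric acid formation followed at 295 nm for 5 min. Eleven inhibitor concentrations bracketing the IC50; rates by linear regression of absorbance vs time, fitted to a three-parameter logistic to give IC50.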

[3] = Antioxidant activity assessed as DPPH radical scavenging activity by measuring remaining DPPH level at 20 uM after 30 mins by plate reader analysis; type: physicochemical; conditions: 0.5 h
How it was run: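 DPPH (0.2 mM in ethanol, 50 μL freshly prepared) mixed with 150 μL test compound in ethanol, 5–50 μM range; 30 min at room temperature in dark; loss of absorbance at 517 nm read. Scavenging activity = (1 − A_test/A_control) × 100%, control lacking scavenger; reported activity taken at 20 µM compound.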

| SMILES | viability at 250 µM [1] [%] | IC50 [2] | Activity [3] [%] | IC50 ([2]; read-out: IC50) [µM] |
| --- | --- | --- | --- | --- |
| O=C(/C=C/c1ccccc1)c1cccc(O)c1 | 5.9 | Not Active | 0.2 |  |
| O=C(/C=C/c1ccccc1)c1ccc(O)cc1O [2',4'-DIHYDROXYCHALCONE] | 3.9 | Not Active | -3 |  |
| O=C(/C=C/c1ccc(O)c(O)c1)c1cc(O)ccc1O | 46 |  | 91 | 17 |
| O=C(/C=C/c1ccc(O)c(O)c1)c1ccc(O)c(O)c1 | 40 |  | 77 | 3 |
| O=C(/C=C/c1ccc(O)c(O)c1)c1cc(O)cc(O)c1 | 26 |  | 84 | 6.5 |
| O=C(/C=C/c1ccc(O)c(O)c1)c1cccc(O)c1 | 35 |  | 82 | 5.3 |
| O=C(/C=C/c1ccc(O)c(O)c1)c1ccc(O)c(O)c1O | 118 |  | 92 | 1.2 |
| O=C(/C=C/c1ccc(O)c(O)c1O)c1ccc(O)c(O)c1 | 51 |  | 57 | 18 |
| O=C(/C=C/c1cccc(O)c1O)c1ccc(O)c(O)c1 | 46 |  | 70 | 93 |
| O=C(/C=C/c1cccc(O)c1)c1ccc(O)cc1O | 6.9 |  | 0.5 | 27 |
| O=C(/C=C/c1ccccc1)c1ccccc1O [2'-HYDROXYCHALCONE] | 1.7 | Not Active | 6.7 |  |
| O=C(/C=C/c1ccc(O)c(O)c1)c1ccc(O)cc1O [BUTEIN] | 71 |  | 90 | 1.3 |
| O=C(/C=C/c1cc(O)ccc1O)c1ccc(O)c(O)c1 | 70 |  | 86 | 8.6 |
| O=C(/C=C/c1ccc(O)c(O)c1)c1ccc(O)cc1 | 28 |  | 42 | 4.3 |
| O=C(/C=C/c1ccc(O)c(O)c1O)c1ccc(O)c(O)c1O | 91 |  | 82 | 5.5 |
| O=C(/C=C/c1ccc(O)cc1)c1ccccc1 [4-HYDROXYCHALCONE] | 0 |  | -9.1 | 290 |
| O=C(/C=C/c1ccccc1O)c1ccccc1 | 3 | Not Active | -0.6 |  |
| O=C(/C=C/c1ccc(O)c(O)c1)c1ccccc1 | 4.3 |  | 90 | 53 |
| O=C(/C=C/c1ccccc1)c1ccc(O)cc1 [4'-HYDROXYCHALCONE] | 1.4 | Not Active | -1.4 |  |
| O=C(/C=C/c1ccc(O)c(O)c1)c1c(O)cccc1O | 28 |  | 90 | 35 |
